Results from ChEMBL document CHEMBL6083205, “A comprehensive apoptotic assessment of niloticin in cervical cancer cells: a tirucallane-type triterpenoid from Aphanamixis polystachya (Wall.) Parker” (RSC Med Chem, 2024).

Tested on: HeLa
Assay: Antiproliferative activity against human HeLa cells assessed as inhibition of cell growth incubated for 24 hrs by MTT assay
Format: functional, cell-based
Outline: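 Cells kept in DMEM with 10% FBS and 1% antibiotic-antimycotic at 37 °C and 5% CO2. Seeded at 8 × 10^3 cells per 100 μL and left 24 h, then exposed 24 h to 5, 10, 20, 50 or 100 μM. MTT at 0.5 mg/mL in HBSS was added for 2–4 h at 37 °C in the dark. Formazan was dissolved in DMSO, A570 was read, and IC50 was derived.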

Row | IC50 [µM] | SMILES
1 | 32.2 | COc1cccc2c1C(=O)c1c(O)c3c(c(O)c1C2=O)C[C@@](O)(C(=O)CO)C[C@@H]3O[C@H]1C[C@H](N)[C@H](O)[C@H](C)O1 [DOXORUBICIN]
2 | > 100 | C=C(C)[C@@H](O)[C@H](O)C[C@H](C)[C@@H]1CC[C@]2(C)C3=CC[C@H]4C(C)(C)C(=O)CC[C@]4(C)[C@H]3CC[C@@]12C

Row | SMILES | IC50 [µM]
3 | C[C@@H](C[C@@H](O)[C@H](O)C(C)(C)O)[C@@H]1CC[C@]2(C)C3=CC[C@H]4C(C)(C)C(=O)CC[C@]4(C)[C@H]3CC[C@@]12C | > 100
